Results from different studies.
Each line is one published result; the experiments were not run side by side.
Target: Serine/threonine-protein kinase 10 (STK10, Homo sapiens, UniProt O94804)

Structure (SMILES)	observed	action	method	cell line	tested at	quantity	value
CC(C)(O)[C@H]1CC[C@H](Nc2ccc3ncc(-c4cccc(C(F)(F)F)c4)n3n2)CC1	enzyme activity	inhibitor			1 µM	remaining activity	63.8%
CNCc1ccccc1-c1csc([C@H](C)Nc2nc(C)nc3cc(OC)c(OC)cc23)c1	cell-free assay		competition with immobilised ligand		1 µM	remaining binding	100%
C#Cc1cccc(Nc2ncnc3cc(OCCOC)c(OCCOC)cc23)c1	cell-free assay				0.5 µM	remaining signal	20.3%
CCCS(=O)(=O)Nc1ccc(F)c(C(=O)c2c[nH]c3ncc(-c4ccc(Cl)cc4)cc23)c1F	enzyme activity	inhibitor			1 µM	inhibition	< 10%
NS(=O)(=O)c1cc(NC(=O)Cc2ccccc2)ccc1Oc1cccc(Cl)c1	cell-free assay		competition with immobilised ligand		1 µM	remaining binding	65%
CCN(CC)CCNC(=O)c1c(C)[nH]c(/C=C2\C(=O)Nc3ccc(F)cc32)c1C	enzyme activity	inhibitor			10 µM	inhibition	83%
CCN1CCN(Cc2ccc(NC(=O)c3ccc(C)c(Oc4ccnc5[nH]ccc45)c3)cc2C(F)(F)F)CC1	target engagement in cells	inhibitor	chemoproteomics	Huh-7	1 µM	inhibition	-148%
O=C1Nc2ccc(Cl)cc2C1=Cc1cc(Cl)c(O)c(Cl)c1	cell-free assay				0.5 µM	remaining signal	77.1%
Nc1ncnc2occ(-c3ccc(NC(=O)Nc4cc(C(F)(F)F)ccc4F)cc3)c12	cell-free assay	inhibitor			20 µM	remaining signal	0%
CN1CC(Oc2cnc(C#N)cc2-c2ccn3nc(NC(=O)C4CC4)cc3c2)C1	enzyme activity	inhibitor			1 µM	inhibition	30%
CC(C)c1ccc(NC(=O)c2cccs2)c(-c2nc3ccccc3[nH]c2=O)c1	enzyme activity	inhibitor			1 µM	activity vs control	103%
CCN1CCN(Cc2ccc(NC(=O)c3ccc(C)c(/C=C/c4cnc5[nH]ccc5c4OC)c3)cc2C(F)(F)F)CC1	target engagement in cells	inhibitor	chemoproteomics	A-375	0.5 µM	inhibition	-69.1%
O=C(Nc1cnn(-c2csc(C(=O)NC3COC3)c2)c1)Nc1ccccc1Cl	enzyme activity	inhibitor			5 µM	remaining activity	87.9%
O=C(O)[C@H]1[C@H](Cn2nnc3ccccc3c2=O)CC[C@@H]1C(=O)c1ccc(OCCC2CCOCC2)cc1	cell-free assay		competition with immobilised ligand		1 µM	remaining binding	100%
Cc1cnc(NC2CCOCC2)nc1-n1cnc(C(=O)NC(CN)c2cc(F)cc(Cl)c2)c1 (centres unmarked)	enzyme activity	inhibitor	radiometric		1 µM	remaining activity	87%
O=S(=O)(NC1CCC(c2cc(F)ccc2F)(S(=O)(=O)c2ccc(Cl)cc2)CC1)C(F)(F)F (centres unmarked)	cell-free assay		competition with immobilised ligand		1 µM	remaining binding	100%
CNC(=O)c1cc(Oc2ccc(NC(=O)Nc3ccc(Cl)c(C(F)(F)F)c3)cc2)ccn1	enzyme activity	inhibitor			0.3 µM	inhibition	43%
Cc1c[nH]c2nccc(Oc3c(F)cc(Nc4cc(Cl)nc(N)n4)cc3F)c12	cell-free assay		competition with immobilised ligand		0.1 µM	remaining binding	100%
Cc1ccc(Nc2nccc(N(C)c3ccc4c(C)n(C)nc4c3)n2)cc1S(N)(=O)=O	enzyme activity	inhibitor			0.5 µM	remaining activity	50.1%
O=C1CCc2cc(Nc3cc(OC4CCOCC4)c([N+](=O)[O-])cc3Cl)ccc2N1	cell-free assay		competition with immobilised ligand		1 µM	remaining binding	100%
Cc1sc(C(=O)NC2COC2)cc1-n1cc(NC(=O)Nc2c(F)cccc2Cl)cn1	enzyme activity	inhibitor			10 µM	remaining activity	96.4%
Nc1cnc(N2CCc3cc(S(=O)(=O)Nc4c(F)cc(Cl)cc4F)cc(N4CCCC4=O)c32)nc1	cell-free assay		competition with immobilised ligand		1 µM	remaining binding	100%
COc1cc2nccc(Oc3ccc(NC(=O)Nc4ccc(F)cc4F)c(F)c3)c2cc1OC	thermal stability		DSF		10 µM	ΔTm	> 10 °C
